Test [1] deals with PI3-kinase p110-alpha/p85-alpha (Homo sapiens, UniProt P42336). Briefly: Inhibition of recombinant human full length His-tagged PI3K p110alpha/p85alpha expressed in baculovirus expression system coexpressing PIK3R1 by TR-FRET assay. In outline:
(§1)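 PI3K isoform activity by fluorescence-based Adapta TR-FRET kinase assay. Values are the average of 3 experiments, each run in duplicate, given as mean ± SEM.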

The target in test [2] is PI3-kinase p110-delta/p85-alpha (Homo sapiens, UniProt O00329). Briefly: Inhibition of recombinant human full length His-tagged PI3K p110delta/p85alpha expressed in baculovirus expression system coexpressing PIK3R1 by TR-FRET assay. An outline of the steps:
as §1
For orientation: In TR-FRET formats the signal depends on donor and acceptor labels being close together.

Test [3] has as its target T1, Dual specificity mitogen-activated protein kinase kinase 1 (Homo sapiens, UniProt Q02750). The experiment in a line: Inhibition of recombinant human GST-tagged MEK1 expressed in baculovirus infected Sf9 insect cells using inactive ERK2 as substrate preincubated for 30 mins followed by substrate addition measured after 2 hrs by kinase-glo reagent based bioluminescence assay.

Test [4] concerns the target T1, Dual specificity mitogen-activated protein kinase kinase 1. The experiment in a line: Inhibition of MEK1 in human A375 cell lysate assessed as reduction in ERK1/2 phosphorylation at Thr202/Tyr204 at 20 uM after 1 hr by Western blot analysis. In outline:
(§2)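 A375 cells (constitutive MEK1/PI3K pathway activation) incubated 1 h with compound at 20 µM against equimolar DMSO. Lysates immunoblotted: ERK1/2 phosphorylation for MEK1 activity, AKT Ser473 phosphorylation for PI3K activity.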
On the technique in general: A western blot detects proteins with antibodies after separation by electrophoresis.

Another test is filed under the species Homo sapiens. Briefly: Inhibition of PI3K in human A375 cell lysate assessed as reduction in Akt phosphorylation at Ser473 residue at 20 uM after 1 hr by Western blot analysis. An outline of the steps:
as §2

Test [5] deals with A-375. The experiment in a line: Antitumor activity against human A375 cells xenografted in athymic Foxn1nu mouse assessed as tumor growth inhibition at 400 mg/kg, qd administered via oral gavage measured after 35 days by MRI imaging analysis. The test is classed as functional, organism-based. An outline of the steps:
(§3)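 Nude mice inoculated in the flank with 5 x 10^6 A375 cells in 100 µl. Dosing began once tumors exceeded 100 mm3, after randomization. Daily oral gavage at 400 mg/kg until sacrifice at 42 days; vehicle was 200 µl OraPlus. Tumor growth followed by MRI twice per week.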
On the technique in general: In xenograft studies the graft and the host belong to different species.

The test system of test [6] is A-375. Briefly: Antiproliferative activity against human A375 spheroids at 20 uM after 72 hrs by calcein AM/ethidium homodimer 1 staining based fluorescence microscopy. It is filed as functional, cell-based. In outline: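 A375 melanoma spheroids exposed 72 h to compound at 20 µM; then stained with calcein AM (live, green) and ethidium homodimer-1 (dead, red). Read by fluorescence microscopy. Replicate experiments, representative images.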

The subject of test [7] is A-375. Briefly: Antitumor activity against human A375 cells xenografted in athymic Foxn1nu mouse assessed as tumor growth inhibition at 400 mg/kg, qd administered via oral gavage for 42 days measured twice per week by MRI imaging analysis. It is filed as functional, organism-based. In outline: as §3

Active and inactive are the calls of the source. No cut-off for these calls is given here.

T1 sequence (Q02750 whole entry): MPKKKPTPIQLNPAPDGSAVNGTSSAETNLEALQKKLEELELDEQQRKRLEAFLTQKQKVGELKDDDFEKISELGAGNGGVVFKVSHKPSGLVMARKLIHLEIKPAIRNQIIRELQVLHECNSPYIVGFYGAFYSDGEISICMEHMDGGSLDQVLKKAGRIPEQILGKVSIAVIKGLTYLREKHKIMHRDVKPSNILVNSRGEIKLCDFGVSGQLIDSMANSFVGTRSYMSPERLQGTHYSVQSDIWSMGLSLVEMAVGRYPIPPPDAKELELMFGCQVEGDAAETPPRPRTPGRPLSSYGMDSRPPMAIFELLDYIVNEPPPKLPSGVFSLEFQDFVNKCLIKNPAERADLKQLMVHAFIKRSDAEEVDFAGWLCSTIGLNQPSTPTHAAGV
Sequence of PI3-kinase p110-alpha/p85-alpha (P27986 whole entry, canonical isoform): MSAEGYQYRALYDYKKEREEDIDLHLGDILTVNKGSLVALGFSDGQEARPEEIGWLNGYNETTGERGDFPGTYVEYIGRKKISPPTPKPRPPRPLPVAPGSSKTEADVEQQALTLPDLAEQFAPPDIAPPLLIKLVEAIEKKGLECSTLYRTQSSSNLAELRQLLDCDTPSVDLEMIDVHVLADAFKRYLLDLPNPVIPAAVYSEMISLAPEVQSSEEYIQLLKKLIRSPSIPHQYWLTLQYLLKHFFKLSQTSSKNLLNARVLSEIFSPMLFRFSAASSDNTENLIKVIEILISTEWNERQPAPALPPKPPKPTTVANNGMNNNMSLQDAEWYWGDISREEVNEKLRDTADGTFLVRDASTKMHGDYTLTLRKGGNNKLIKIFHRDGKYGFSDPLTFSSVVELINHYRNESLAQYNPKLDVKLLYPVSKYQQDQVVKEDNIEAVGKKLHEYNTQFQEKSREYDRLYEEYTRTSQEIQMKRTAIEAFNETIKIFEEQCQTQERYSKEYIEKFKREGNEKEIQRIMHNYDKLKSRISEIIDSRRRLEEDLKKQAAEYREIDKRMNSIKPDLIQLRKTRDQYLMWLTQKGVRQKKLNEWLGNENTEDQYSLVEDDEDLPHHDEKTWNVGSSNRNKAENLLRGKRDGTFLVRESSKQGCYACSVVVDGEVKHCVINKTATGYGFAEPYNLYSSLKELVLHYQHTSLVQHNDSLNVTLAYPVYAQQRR
Sequence of PI3-kinase p110-alpha/p85-alpha (P42336 whole entry, canonical isoform): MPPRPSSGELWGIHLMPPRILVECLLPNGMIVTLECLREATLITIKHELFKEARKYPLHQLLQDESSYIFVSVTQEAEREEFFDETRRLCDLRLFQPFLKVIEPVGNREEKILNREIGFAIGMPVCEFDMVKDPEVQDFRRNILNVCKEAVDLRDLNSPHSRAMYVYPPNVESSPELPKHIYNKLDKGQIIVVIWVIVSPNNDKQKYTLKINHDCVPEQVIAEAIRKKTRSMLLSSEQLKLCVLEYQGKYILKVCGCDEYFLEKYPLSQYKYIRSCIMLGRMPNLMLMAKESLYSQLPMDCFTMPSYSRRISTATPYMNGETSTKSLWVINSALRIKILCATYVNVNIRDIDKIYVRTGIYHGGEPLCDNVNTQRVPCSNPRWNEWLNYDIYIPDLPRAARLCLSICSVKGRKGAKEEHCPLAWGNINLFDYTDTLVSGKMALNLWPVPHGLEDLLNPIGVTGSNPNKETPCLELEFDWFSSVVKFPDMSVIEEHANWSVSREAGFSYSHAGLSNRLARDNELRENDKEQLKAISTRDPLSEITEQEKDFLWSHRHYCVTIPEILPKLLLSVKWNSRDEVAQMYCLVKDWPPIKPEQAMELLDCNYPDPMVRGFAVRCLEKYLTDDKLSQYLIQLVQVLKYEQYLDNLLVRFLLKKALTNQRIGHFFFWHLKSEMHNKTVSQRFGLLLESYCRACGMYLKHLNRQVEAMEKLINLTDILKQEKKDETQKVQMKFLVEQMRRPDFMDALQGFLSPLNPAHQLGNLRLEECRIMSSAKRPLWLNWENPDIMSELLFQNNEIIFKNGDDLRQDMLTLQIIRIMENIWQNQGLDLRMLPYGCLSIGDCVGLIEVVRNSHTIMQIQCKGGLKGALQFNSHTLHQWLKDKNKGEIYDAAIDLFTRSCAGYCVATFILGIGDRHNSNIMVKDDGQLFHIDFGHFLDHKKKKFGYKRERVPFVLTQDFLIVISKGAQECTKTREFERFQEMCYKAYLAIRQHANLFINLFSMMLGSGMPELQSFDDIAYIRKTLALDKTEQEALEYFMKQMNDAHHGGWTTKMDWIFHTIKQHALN
Sequence of PI3-kinase p110-delta/p85-alpha (P27986 whole entry): as the sequence (P27986 whole entry, canonical isoform) above
Sequence of PI3-kinase p110-delta/p85-alpha (O00329 whole entry): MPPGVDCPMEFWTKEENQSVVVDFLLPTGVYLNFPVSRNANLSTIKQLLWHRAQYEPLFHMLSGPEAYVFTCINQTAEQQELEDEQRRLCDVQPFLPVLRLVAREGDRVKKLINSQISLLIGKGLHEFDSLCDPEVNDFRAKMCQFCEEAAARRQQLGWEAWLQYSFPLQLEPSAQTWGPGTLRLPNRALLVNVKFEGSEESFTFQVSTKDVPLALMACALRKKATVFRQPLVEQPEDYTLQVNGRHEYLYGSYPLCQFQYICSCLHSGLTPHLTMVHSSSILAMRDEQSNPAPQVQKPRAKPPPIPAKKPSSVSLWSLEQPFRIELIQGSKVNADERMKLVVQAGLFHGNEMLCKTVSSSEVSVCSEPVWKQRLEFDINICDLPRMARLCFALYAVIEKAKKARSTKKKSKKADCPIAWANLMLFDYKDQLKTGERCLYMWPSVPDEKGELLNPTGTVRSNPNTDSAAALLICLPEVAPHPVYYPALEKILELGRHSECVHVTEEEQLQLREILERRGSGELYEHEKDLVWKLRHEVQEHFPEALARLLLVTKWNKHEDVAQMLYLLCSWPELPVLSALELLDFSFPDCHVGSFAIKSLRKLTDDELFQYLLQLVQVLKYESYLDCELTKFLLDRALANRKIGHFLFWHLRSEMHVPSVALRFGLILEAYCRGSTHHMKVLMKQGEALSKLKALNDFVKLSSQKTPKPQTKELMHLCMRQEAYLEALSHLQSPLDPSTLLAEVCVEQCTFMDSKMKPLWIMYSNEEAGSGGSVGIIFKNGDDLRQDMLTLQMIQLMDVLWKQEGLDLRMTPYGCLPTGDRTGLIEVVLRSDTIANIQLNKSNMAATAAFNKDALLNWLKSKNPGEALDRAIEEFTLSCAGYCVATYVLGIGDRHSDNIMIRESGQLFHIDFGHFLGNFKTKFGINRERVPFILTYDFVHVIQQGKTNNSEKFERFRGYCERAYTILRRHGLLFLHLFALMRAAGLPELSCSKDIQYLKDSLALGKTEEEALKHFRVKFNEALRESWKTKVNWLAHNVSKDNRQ

For `NOCCOCCOCCOCCC(=O)N1CCN(c2nc(N3CCOCC3)nc(-n3c(C(F)F)nc4ccccc43)n2)CC1`, the IC50 – broadly, the concentration needed to halve the response being measured – in test [1] stood at 11.5 nM; in test [2] it was 1.3 nM.
In the case of `FC(F)c1nc2ccccc2n1-c1nc(N2CCNCC2)nc(N2CCOCC2)n1`, the IC50 was determined as 180 nM in test [1] and 142 nM in test [2].
`O=C(NOCCOCCOCCOCCC(=O)N1CCN(c2nc(N3CCOCC3)nc(-n3c(C(F)F)nc4ccccc43)n2)CC1)c1ccc(F)c(F)c1Nc1ccc(I)cc1F`: the IC50 in test [3] came out at 182 nM; in test [1], 69.2 nM; in test [2], 41.7 nM. The inhibition result (in test [4]; in the test listed under Homo sapiens) was “Active” throughout. The TGI result in the test on A-375 [5] is “Active”. The result with A-375 [6] was Active.
`O=C(NOCCOCCOCCOCCN1CCN(c2nc(N3CCOCC3)nc(-n3c(C(F)F)nc4ccccc43)n2)CC1)c1ccc(F)c(F)c1Nc1ccc(I)cc1F`: the IC50 amounted to 398 nM in test [3], 191 nM in test [1] and 942 nM in test [2]. Also, the inhibition entry (in test [4]; in the test filed under Homo sapiens) was “Active” throughout. Also, the TGI entry in the test on A-375 [7] is “Active”. The outcome in the test with A-375 [6] was Active.
In the case of `CC(=O)N1CCN(c2nc(N3CCOCC3)nc(-n3c(C(F)F)nc4ccccc43)n2)CC1`, the IC50 in test [1] came out at 8.2 nM; in test [2] it was 2.9 nM.

The values above are taken from ChEMBL document CHEMBL4118094, “Structure-Guided Design and Initial Studies of a Bifunctional MEK/PI3K Inhibitor (ST-168)” (ACS Med Chem Lett, 2017).
